# Experimental data from article PMC9535927 (The Biochemical journal, 2020).
# Like-named read-outs stand apart in the source and are kept apart here.
# Tests used:
# ASCT2 [1] = target: T1, ASCT2 (Homo sapiens, UniProt Q15758); test: Radiotracer flux: 14C BMAA uptake in ASCT2-transfected MDCK-II cell monolayers; assay type: cell-based
# T1 sequence (Q15758 1-541): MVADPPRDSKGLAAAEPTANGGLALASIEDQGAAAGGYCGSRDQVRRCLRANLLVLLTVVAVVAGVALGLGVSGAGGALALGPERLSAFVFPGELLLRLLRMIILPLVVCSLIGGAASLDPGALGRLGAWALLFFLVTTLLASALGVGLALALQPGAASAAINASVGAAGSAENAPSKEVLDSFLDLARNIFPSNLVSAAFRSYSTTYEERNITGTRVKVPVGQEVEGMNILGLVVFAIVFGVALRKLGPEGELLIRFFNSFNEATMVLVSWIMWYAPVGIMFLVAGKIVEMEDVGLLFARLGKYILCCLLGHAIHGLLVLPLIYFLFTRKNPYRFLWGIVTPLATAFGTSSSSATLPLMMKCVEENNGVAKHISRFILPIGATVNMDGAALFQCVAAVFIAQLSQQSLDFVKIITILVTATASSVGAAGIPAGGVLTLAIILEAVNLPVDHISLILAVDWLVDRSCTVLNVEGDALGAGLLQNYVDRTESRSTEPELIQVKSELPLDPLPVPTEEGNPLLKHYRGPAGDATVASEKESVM
# In short: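 ASCT2-transfected MDCK-II cells grown as monolayers on transwell membranes, assayed 48 h after transfection. After washing, 2 mM 14C BMAA was applied apically for 5 min. Apical and basolateral solutions were then aspirated and both sides washed. Cells were extracted in acetonitrile:water (50:50) and the extract counted by liquid scintillation. Uptake is given as pmol/min/cm2 and compared with non-ASCT2-expressing control cells.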
# ASCT2 [2] = assay type: cell-based, rat/human
# ASCT2 [3] = conditions: read-out: Ki (competes with alanine for the substrate binding site); cited from earlier work
# [4] = Proton ionisation constants; assay type: physicochemical; conditions: pH 7.4
# [5] = cited from earlier work
# rASCT2 = target: T2, rASCT2 (Rattus norvegicus, UniProt D3ZJ25); test: Glutamine uptake fluorescence assay; assay type: cell-based
# T2 sequence (D3ZJ25 1-555): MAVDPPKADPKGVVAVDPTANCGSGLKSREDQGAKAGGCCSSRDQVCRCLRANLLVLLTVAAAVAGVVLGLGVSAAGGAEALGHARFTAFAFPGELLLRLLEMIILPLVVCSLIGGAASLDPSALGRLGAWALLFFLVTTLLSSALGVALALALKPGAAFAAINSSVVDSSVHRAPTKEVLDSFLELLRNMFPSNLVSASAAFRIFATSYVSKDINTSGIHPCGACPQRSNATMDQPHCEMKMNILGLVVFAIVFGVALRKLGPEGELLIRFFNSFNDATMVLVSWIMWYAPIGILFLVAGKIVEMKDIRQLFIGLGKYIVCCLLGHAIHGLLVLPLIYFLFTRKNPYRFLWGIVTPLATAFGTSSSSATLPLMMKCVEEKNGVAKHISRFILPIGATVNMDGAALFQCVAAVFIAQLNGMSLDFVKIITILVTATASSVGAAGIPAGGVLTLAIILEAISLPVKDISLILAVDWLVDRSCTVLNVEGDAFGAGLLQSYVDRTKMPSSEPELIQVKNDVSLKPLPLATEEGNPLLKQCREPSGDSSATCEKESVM
# [6] = 4 mM (D-2,3-DAP: up to 4 mM), pH 7.40
# [7] = 2 mM, pH 7.40, intracellular SCN-
compound,measurement,setting,value
"CNC[C@H](N)C(=O)O [BMAA, β-N-Methylamino-L-Alanine]",uptake of 14C BMAA,"ASCT2 [1]; 2 mM, control cells (non-ASCT2 expressing)",163 ± 36 pmol/min/cm^2
same,"transport rate by ASCT2, fold lower than L-glutamine","ASCT2 [1]; if transported at all, inferred from sensitivity of uptake assay",at least 10 fold
same,inward current relative to the maximum anion current induced by L-alanine,"ASCT2 [2]; pH 7.40, V = 0 mV",less than 20%
"O=C(O)[C@@H]1C[C@@H](Cc2ccc(-c3ccccc3)cc2)CN1 [BPP, (R)-γ-(4-biphenylmethyl)-L-proline]",Ki,ASCT2 [3],3000 nM
"NC[C@@H](N)C(=O)O [D-2,3-DAP]",current elicited on application to ASCT2-expressing cells,ASCT2 [2]; [6],did not produce any current
"NCC[C@H](N)C(=O)O [L-DAB, L-2,4-diaminobutyric acid]",current elicited on application to ASCT2-expressing cells,ASCT2 [2]; [7],"produced an inward current, however, with smaller magnitude than that generated by L-DAP"
"NC[C@H](N)C(=O)O [L-DAP, L-2,3-diaminopropionic acid]",direction of evoked current at low pH,"ASCT2 [2]; 2 mM, extracellular pH below 6.50, V = 0 mV",outwardly directed
same,current elicited on application to ASCT2-expressing cells,ASCT2 [2]; [7],elicited an inwardly-directed current
same,apparent valence from slope of log(Km) vs. voltage,"ASCT2 [2]; extracellular 140 mM NaCl, intracellular 130 mM NaSCN, pH 7.4",0.21 ± 0.04
same,protonation of the α-amino group,[4],20%
same,pKa of the α-amino group,[5],6.7
same,decrease in fluorescence emission in the Venus range (glutamine uptake),rASCT2; 500 μM glutamine plus 2 mM test compound,1.00 ± 1.14%
NCCCC[C@H](N)C(=O)O [L-lysine],current elicited on application to ASCT2-expressing cells,ASCT2 [2]; [6],not significantly different from zero
NCCC[C@H](N)C(=O)O [L-ornithine],current elicited on application to ASCT2-expressing cells,ASCT2 [2]; [6],not significantly different from zero
N[C@@H](COCc1ccccc1)C(=O)O [benzylserine],decrease in fluorescence emission in the Venus range (glutamine uptake),rASCT2; 500 μM glutamine plus 5 mM test compound,2.70 ± 1.25%
NC(=O)CC[C@H](N)C(=O)O [glutamine],decrease in fluorescence emission in the Venus range (glutamine uptake),rASCT2; 500 μM glutamine applied externally alone,11.2 ± 0.89%
NC(=O)CCCC(N)C(=O)O (centres unmarked) [homoglutamine],current elicited on application to ASCT2-expressing cells,ASCT2 [2]; pH 7.4,outward current
